Assay results: PMC7217734 (Journal of biomolecular structure & dynamics, 2019)
Residues, ends and D or L forms follow the SMILES beside them.

Experiments:
[1] = target: T1, peptide 91a (coil 1A of vimentin) (Homo sapiens, UniProt P08670, A91E/F96L/I92R/N93L/Q126R/Q127R/T94A/V121L); assay: Isothermal titration calorimetry; format: binding; details: NANO ITC; 374a 0.540mM in syringe, 91a 0.095mM in cell
T1 sequence (P08670 with tags, fused parts or gaps V121L/Q126R/Q127R limits assumed): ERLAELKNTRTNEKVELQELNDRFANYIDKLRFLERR
Outline: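 The peptides were dissolved in 10 mM Tris pH 8.0. In a low-volume nano calorimeter, the syringe peptide was titrated into the cell peptide in 20 injections of 2.5 µl. Raw heat rate was recorded in µJ/s, and each injection peak was integrated to µJ. The isotherm gave the dissociation constant and stoichiometry n.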

Dynamic light scattering = format: physicochemical; details: 25°C, 1 mg/ml; 50mM NaCl, 10mM Tris-HCl (pH 7.5); individual peptide

CC[C@H](C)[C@H](NC(=O)[C@H](CCC(=O)O)NC(=O)[C@@H](NC(=O)[C@H](CC(=O)O)NC(=O)[C@H](CC(C)C)NC(=O)[C@H](C)NC(=O)[C@H](CCSC)NC(=O)[C@H](CCCCN)NC(=O)[C@@H](NC(=O)[C@H](CC(N)=O)NC(=O)[C@H](CC(C)C)NC(=O)[C@H](CC(C)C)NC(=O)[C@H](CC(=O)O)NC(=O)[C@H](CCC(N)=O)NC(=O)[C@H](Cc1ccc(O)cc1)NC(=O)[C@H](CCC(=O)O)NC(=O)[C@H](CCCNC(=N)N)NC(=O)[C@H](CCC(=O)O)NC(=O)[C@H](CC(C)C)NC(=O)[C@H](CCCNC(=N)N)NC(=O)[C@H](C)NC(=O)[C@H](CC(C)C)NC(=O)[C@H](CCC(=O)O)NC(=O)[C@@H](N)CCC(=O)O)C(C)C)[C@@H](C)CC)C(=O)N[C@@H](C)C(=O)N[C@H](C(=O)N[C@@H](Cc1ccc(O)cc1)C(=O)N[C@@H](CCCNC(=N)N)C(=O)N[C@@H](CCCCN)C(=O)N[C@@H](CC(C)C)C(=O)N[C@@H](CC(C)C)C(=O)N[C@@H](CCC(=O)O)C(=O)N[C@@H](C)C(=O)N[C@@H](CC(C)C)C(=O)N[C@@H](CCC(=O)O)C(=O)N[C@@H](CO)C(=O)N[C@@H](CCCNC(=N)N)C(=O)O)[C@@H](C)O [peptide 374a] (H-EELARLEREYQDLLNVKMALDIEIATYRKLLEALESR-OH; N-terminus and C-terminus assumed)
stoichiometric ratio n [1]: ~1 | thermodynamic character of interaction, in words [1]: enthalpy-driven interaction | aggregation by DLS, in words (Dynamic light scattering): aggregation is occurring
